Test results: ChEMBL document CHEMBL3867423, “New imidazolidineiminothione derivatives: Synthesis, spectral characterization and evaluation of antitumor, antiviral, antibacterial and antifungal activities” (Eur J Med Chem, 2016)
In brackets after ≈: the same amount, converted by molar mass.

Columns and labels:
Hepatovirus A = test: Antiviral activity against Hepatitis A virus infected in African green monkey Vero cells by plaque formation assay; format: functional; design: concentration or dose not given beside the values
[1] = Cytotoxicity against human HepG2 cells assessed as decrease in cell viability after 48 hrs by SRB assay; format: functional, cell-based
How it was run: (§1)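 SRB assay. Cells seeded at 10⁴ per well and allowed to attach for 24 h. Exposed to 0, 5, 12.5, 25 and 50 µg/mL, triplicate wells per dose, for 48 h at 37 °C in 5% CO₂. Cells fixed and SRB-stained; excess dye removed with acetic acid, bound dye recovered in Tris-EDTA and read on an ELISA reader. IC50 read from the surviving-fraction curve.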

[2] = Cytotoxicity against human MCF7 cells assessed as decrease in cell viability after 48 hrs by SRB assay; format: functional, cell-based; design: unit not given here; how it was run: as §1
[3] = Cytotoxicity against human HCT116 cells assessed as decrease in cell viability after 48 hrs by SRB assay; format: functional, cell-based; conditions: hct-116; how it was run: as §1
[4] = Cytotoxicity against human PC3 cells assessed as decrease in cell viability after 48 hrs by SRB assay; format: functional, cell-based; conditions: pc-3; how it was run: as §1
Human alphaherpesvirus 1 = test: Antiviral activity against HSV1 infected in African green monkey Vero cells by plaque formation assay; format: functional; design: concentration or dose not given beside the values
Coxsackievirus B4 = test: Antiviral activity against human Coxsackie virus B4 infected in African green monkey Vero cells by plaque formation assay; format: functional; design: concentration or dose not given beside the values
Micrococcus luteus [5] = test: Antibacterial activity against Micrococcus luteus ATCC 10240 at 5 mg after 24 hrs by agar well diffusion assay; format: functional; conditions: ATCC 10240, 24 h, read-out: DIZ
How it was run: (§2)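 Agar well diffusion. 100 µL inoculum (1×10⁸ CFU/mL bacteria, 1×10⁶ CFU/mL yeast) spread on nutrient agar (bacteria) or Sabouraud dextrose agar (fungi). 10 mm wells loaded with 100 µL of 5 mg/mL compound in DMSO. DMSO as negative control. Erythromycin (bacteria) or […] (fungi) at 5 mg/ml as standards. Plates incubated 24 h at 37 °C. Inhibition zone diameter (mm) measured, mean of triplicate.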

Bacillus subtilis = test: Antibacterial activity against Bacillus subtilis NCTC 10400 at 5 mg after 24 hrs by agar well diffusion assay; format: functional; conditions: NCTC 10400, 24 h, read-out: DIZ; how it was run: as §2
Bacillus pumilus [6] = test: Antibacterial activity against Bacillus pumilus at 5 mg after 24 hrs by agar well diffusion assay; format: functional; conditions: read-out: DIZ; how it was run: as §2
Pseudomonas aeruginosa [7] = test: Antibacterial activity against Pseudomonas aeruginosa ATCC 25619 at 5 mg after 24 hrs by agar well diffusion assay; format: functional; conditions: ATCC 25619, 24 h, read-out: DIZ; how it was run: as §2
Escherichia coli = test: Antibacterial activity against Escherichia coli ATCC 10536 at 5 mg after 24 hrs by agar well diffusion assay; format: functional; conditions: ATCC 10536, 24 h, read-out: DIZ; how it was run: as §2
Micrococcus luteus [8] = test: Antibacterial activity against Sarcina lutea at 5 mg after 24 hrs by agar well diffusion assay; format: functional; conditions: read-out: DIZ; how it was run: as §2
Candida albicans [9] = test: Antifungal activity against Candida albicans IMRU 3669 at 5 mg after 24 hrs by agar well diffusion assay; format: functional; conditions: IMRU 3669, 24 h, read-out: DIZ; how it was run: as §2
Aspergillus niger = test: Antifungal activity against Aspergillus niger at 5 mg after 24 hrs by agar well diffusion assay; format: functional; conditions: read-out: DIZ; how it was run: as §2
[10] = Antifungal activity against Penicillium chrysogenum at 5 mg after 24 hrs by agar well diffusion assay; format: functional; how it was run: as §2
Pseudomonas aeruginosa [11] = test: Antibacterial activity against Pseudomonas aeruginosa ATCC 25619 after 24 hrs by two-fold serial dilution method; format: functional; conditions: ATCC 25619, 24 h
How it was run: (§3)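 Two-fold serial dilutions of DMSO stock in adjusted Mueller-Hinton broth, final 100 to 0.78 µg/ml. Bacteria pre-grown in nutrient broth, fungi in malt extract broth (48 h). Each 5 ml tube given 0.1 ml inoculum (1×10⁸ CFU/ml bacteria, 1×10⁶ CFU/ml fungi), incubated 37 °C 24 h. MIC taken as lowest concentration with no growth; triplicate, averaged.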

Micrococcus luteus [12] = test: Antibacterial activity against Sarcina lutea after 24 hrs by two-fold serial dilution method; format: functional; how it was run: as §3
Bacillus pumilus [13] = test: Antibacterial activity against Bacillus pumilus after 24 hrs by two-fold serial dilution method; format: functional; how it was run: as §3
Micrococcus luteus [14] = test: Antibacterial activity against Micrococcus luteus ATCC 10240 after 24 hrs by two-fold serial dilution method; format: functional; conditions: ATCC 10240, 24 h; how it was run: as §3
Candida albicans [15] = test: Antifungal activity against Candida albicans IMRU 3669 after 24 hrs by two-fold serial dilution method; format: functional; conditions: IMRU 3669, 24 h; how it was run: as §3

SMILES | Activity (Hepatovirus A) [%] | IC50 [1] [µg] | IC50 [2] | IC50 [3] [µg] | IC50 [4] [µg] | Activity (Human alphaherpesvirus 1) [%] | Activity (Coxsackievirus B4) [%] | zone of inhibition at 5000 µg/disc (Micrococcus luteus [5]) [mm] | zone of inhibition at 5000 µg/disc (Bacillus subtilis) [mm] | zone of inhibition at 5000 µg/disc (Bacillus pumilus [6]) [mm] | zone of inhibition at 5000 µg/disc (Pseudomonas aeruginosa [7]) [mm] | zone of inhibition at 5000 µg/disc (Escherichia coli) [mm] | zone of inhibition at 5000 µg/disc (Micrococcus luteus [8]) [mm] | zone of inhibition at 5000 µg/disc (Candida albicans [9]) [mm] | zone of inhibition at 5000 µg/disc (Aspergillus niger) [mm] | inhibition zone (IZ) [10] [mm] | further results
COc1ccc(OC)c(N2C(=O)N(c3ccc(C)cc3)C(=N)C2=S)c1 | 30.7 | 0.037 | 0.015 | 0.014 | 0.048 | 50.2 | 0 | 17 | 16 | 20 | 14 | 16 | 26 | 17 | 16 | 17 | –
N=C1C(=S)N(c2cc(Cl)cc(Cl)c2)C(=O)N1c1cc(Cl)c(Cl)cc1Cl | 80.3 | 0.017 | 0.015 | 0.015 | 0.017 | 96.7 | 20.6 | 16 | 27 | 21 | 18 | 27 | 21 | 21 | 15 | 20 | –
N=C1C(=S)N(c2ccccc2)C(=O)N1c1c(Cl)cccc1Cl | 0 | – | – | – | – | 33.3 | 0 | 14 | 18 | 18 | 15 | 18 | 26 | 23 | 17 | 16 | –
COc1ccc(N2C(=N)C(=S)N(c3cc(OC)ccc3OC)C2=O)cc1 | 60.1 | 0.032 | 0.031 | 0.051 | 0.051 | 42 | 0 | 17 | 28 | 23 | 26 | 28 | 27 | 29 | 19 | 20 | MIC (Pseudomonas aeruginosa [11]): 0.78 µg/mL (≈ 2.1 µM); MIC (Micrococcus luteus [12]): 6.25 µg/mL (≈ 16.8 µM); MIC (Bacillus pumilus [13]): 3.12 µg/mL (≈ 8.4 µM); MIC (Micrococcus luteus [14]): 6.25 µg/mL (≈ 16.8 µM); MIC (Candida albicans [15]): 6.25 µg/mL (≈ 16.8 µM)
Cc1ncc([N+](=O)[O-])n1CCO [METRONIDAZOLE] | – | – | – | – | – | – | – | – | – | – | – | – | – | 27 | 33 | 25 | –
N=C1C(=S)N(c2cc(Cl)cc(Cl)c2)C(=O)N1c1cccc(Cl)c1 | 100 | 0.025 | 0.011 | 0.041 | 0.031 | 36.4 | 41.6 | 16 | 30 | 15 | 0 | 30 | 24 | 24 | 16 | 21 | –
CC[C@H]1OC(=O)[C@H](C)[C@@H](O[C@H]2C[C@@](C)(OC)[C@@H](O)[C@H](C)O2)[C@H](C)[C@@H](O[C@@H]2O[C@H](C)C[C@H](N(C)C)[C@H]2O)[C@](C)(O)C[C@@H](C)C(=O)[C@H](C)[C@@H](O)[C@]1(C)O [ERYTHROMYCIN] | – | – | – | – | – | – | – | 32 | 40 | 32 | 30 | 37 | 44 | – | – | – | –
COc1ccc(OC)c(N2C(=O)N(c3ccc4c(c3)Cc3ccccc3-4)C(=N)C2=S)c1 | 29.9 | 0.048 | 0.052 | 0.047 | 0.056 | 32.4 | 0 | 16 | 12 | 17 | 0 | 18 | 24 | 14 | 14 | 18 | –
COc1cccc2c1C(=O)c1c(O)c3c(c(O)c1C2=O)C[C@@](O)(C(=O)CO)C[C@@H]3O[C@H]1C[C@H](N)[C@H](O)[C@H](C)O1 [DOXORUBICIN] | – | 0.007 | – | 0.007 | 0.008 | – | – | – | – | – | – | – | – | – | – | – | –
Cc1ccc(N2C(=N)C(=S)N(c3cc(Cl)cc(Cl)c3)C2=O)cc1 | 66 | 0.014 | 0.009 | 0.053 | 0.035 | 71.6 | 43.6 | 17 | 16 | 20 | 16 | 16 | 28 | 21 | 18 | 19 | –
COc1ccc(N2C(=O)N(c3cccc(Cl)c3)C(=N)C2=S)c(OC)c1 | 36.2 | 0.012 | 0.02 | 0.023 | 0.031 | 47.4 | 2.3 | 14 | 20 | 17 | 16 | 20 | 28 | 27 | 18 | 20 | –
Cc1ccc(F)cc1N1C(=N)C(=S)N(c2ccc(Br)cc2)C1=O | 36.2 | – | – | – | – | 43.1 | 0 | 22 | 22 | 21 | 21 | 20 | 23 | 22 | 20 | 21 | –
N=C1C(=S)N(c2cc(Cl)cc(Cl)c2)C(=O)N1c1c(Cl)cccc1Cl | 70.2 | 0.039 | 0.02 | 0.039 | 0.064 | 33.6 | 0 | 16 | 19 | 17 | 17 | 19 | 27 | 23 | 15 | 18 | –
N=C1C(=S)N(c2cc(Cl)cc(Cl)c2)C(=O)N1c1ccc(Cl)c(C(F)(F)F)c1 | 0 | 0.028 | 0.024 | 0.044 | 0.039 | 9.6 | 0 | 21 | 20 | 21 | 21 | 18 | 23 | 22 | 12 | 20 | –
